Data set [1] has as its system Human immunodeficiency virus 1. The experiment in a line: Antiviral activity against wild type HIV1 by MTT assay. It is filed as functional, organism-based. For orientation: Formazan colour is commonly taken as a measure of viable cells.
Data set [2] in a line: Selectivity index, ratio of CC50 for human MT4 cells to EC50 for HIV2 ROD. Type of data set: toxicity, cell-based. Conditions: for Ratio CC50/EC50: mt4; for selectivity ratio: MT4 cells, read-out: Ratio CC50/EC50. A digest of the protocol:
(§1)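 Ratio of CC₅₀ to EC₅₀. Both come from a 5-day MTT assay in MT-4 cells, using parallel mock-infected wells and wells infected with the named virus strain (100–300 CCID₅₀), with serial fivefold compound dilutions in triplicate.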

In data set [3] the test system is Human immunodeficiency virus 1. The data set can be described thus: Antiviral activity against HIV1 3B infected in human MT4 cells assessed as virus-induced cytopathic effect by MTT assay. It is filed as functional, organism-based. Conditions: Human immunodeficiency virus 1, 3B; call rule not given here. Put shortly:
(§2)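 MT-4 cells (exponentially growing, resuspended at 6 × 10⁵ cells/mL) are infected with HIV-1 IIIB or HIV-2 ROD stock at 100–300 CCID₅₀. Serial fivefold compound dilutions are added at the start, in triplicate wells. After 5 days, viability is read by MTT reduction at OD540, using the median OD of three wells. EC₅₀ is the concentration giving 50% protection from the viral cytopathic effect.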
For orientation: Damage to the host cells serves as the signal in cytopathic effect assays.

Data set [4] deals with Human immunodeficiency virus 2. The experiment in a line: Antiviral activity against HIV2 ROD infected in human MT4 cells assessed as virus-induced cytopathic effect by MTT assay. It is filed as functional, organism-based. Conditions: Human immunodeficiency virus 2, ISOLATE ROD. Put shortly:
as §2

A short description of data set [5]: Selectivity index, ratio of CC50 for human MT4 cells to EC50 for HIV1 3B. Type of data set: toxicity, cell-based. The settings on record: for selectivity ratio: MT4 cells, read-out: Ratio CC50/EC50; for Ratio CC50/EC50: mt4. A digest of the protocol: as §1
The nature of data set [6]: Cytotoxicity against human MT4 cells by MTT assay. Type of data set: cell-based. A digest of the protocol:
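Mock-infected MT-4 cells (6 × 10⁵ cells/mL) are run in parallel triplicate wells with serial fivefold compound dilutions and culture medium in place of virus. After 5 days, MTT formazan is read at OD540, using the median OD of three wells. CC₅₀ is the concentration that cuts absorbance of the mock-infected control by 50%.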

For data set [7], the system named is Human immunodeficiency virus 1. The data set can be described thus: Antiviral activity against […] HIV1 bearing reverse transcriptase K103/Y181C mutation by MTT assay. Type of data set: functional, organism-based.

The source of these data is ChEMBL document CHEMBL1153517, “Synthesis and biological evaluation of imidazole thioacetanilides as novel non-nucleoside HIV-1 reverse transcriptase inhibitors” (Bioorg Med Chem, 2009).

One may read the IC50 as the concentration that inhibits the measured activity by half. Low readings indicate inhibition by little substance, high ones a need for much substance. By EC50 is commonly meant the concentration that produces a half-maximal response. The CC50 is the concentration giving 50% cytotoxicity. High values mean lower toxicity to the cells, low ones greater toxicity to the cells.

With `Cc1cc(C)c(-n2nnnc2SCC(=O)Nc2ccccc2Cl)c(C)c1`, in data set [1], the concentration for half-maximal inhibition (IC50) was 0.005 µM.
Regarding `COc1ccc(-n2ccnc2SCC(=O)Nc2ccccc2C)cc1`, the “Ratio CC50/EC50” value in data set [2] is on record as “Not Active”. Besides, the figures for the EC50 in data set [3] and in data set [4] were 155 µM and over 354 µM, respectively. In data set [5], the selectivity ratio is over 2. Besides, the CC50 in data set [6] was over 354 µM.
As for `Cc1ccc(-n2ccnc2SCC(=O)Nc2ccccc2[N+](=O)[O-])cc1`, the selectivity ratio in data set [2] is under 1; in data set [5] it was 126. Further, the EC50 in data set [3] is 1.03 µM; in data set [4] it was over 131 µM. Besides, in data set [6], the midpoint of cytotoxicity, the CC50, lay at 131 µM.
On the same counts, the results for `Cc1ccc(-n2ccnc2SCC(=O)Nc2ccc(C)cc2Br)cc1` are under 1, 66, over 80.8 µM, over 80.8 µM and 80.8 µM.
On the same counts, the results for `O=C(CSc1nccn1-c1cccc2ccccc12)Nc1ccccc1Cl` are under 1, 170, 0.2 µM, over 35.2 µM and 35.2 µM.
For `O=C(CSc1nccn1-c1ccc(Cl)cc1)Nc1ccccc1Cl`, the “Ratio CC50/EC50” value in data set [2] and in data set [5] was “Not Active” each time. The EC50 is at least 11.7 µM in data set [3] and over 330 µM in data set [4]. For the same molecule, the CC50 in data set [6] is over 330 µM.
`Cc1ccnc2c1NC(=O)c1cccnc1N2C1CC1` [NEVIRAPINE] displayed a CC50 in data set [6] of over 15 µM.
For `Cc1ccccc1NC(=O)CSc1nccn1-c1cccc2ccccc12`, the results for the selectivity ratio in data set [2] and in data set [5] were under 1 and 14, respectively. In addition, the EC50 was 2.46 µM in data set [3] and over 34.6 µM in data set [4]. Further, it took 34.6 µM to reach half-maximal cytotoxicity in data set [6] (CC50).
On to `COc1ccc(-n2ccnc2SCC(=O)Nc2ccccc2[N+](=O)[O-])cc1`, for which the selectivity ratio in data set [2] was under 1; in data set [5] it was over 9. Moreover, the EC50 in data set [3] is 17.9 µM; in data set [4], over 161 µM. In addition, the cytotoxic concentration (CC50) in data set [6] is 161 µM.
On the same counts, the results for `Cc1ccccc1NC(=O)CSc1nccn1-c1ccc(Cl)cc1` are under 1, 5, 35.4 µM, over 160 µM and 160 µM.
For `COc1ccc(-n2ccnc2SCC(=O)Nc2ccccc2Cl)cc1`, in data set [2], the “Ratio CC50/EC50” value is on record as “Not Active”. For the same molecule, the values for the EC50 in data set [3] and in data set [4] were 32.3 µM and over 334 µM, respectively. For the same molecule, in data set [5], the selectivity ratio was over 10. This molecule returned a CC50 in data set [6] of over 334 µM.
As to `COc1ccc(-n2ccnc2SCC(=O)Nc2ccccc2Br)cc1`, in data set [2], the “Ratio CC50/EC50” value is reported as “Not Active”. The EC50 was at least 18.4 µM in data set [3] and over 299 µM in data set [4]. This molecule displayed a CC50 in data set [6] of over 299 µM.
In the case of `Cc1ccc(NC(=O)CSc2nnc(C)n2-c2ccccc2)c(Br)c1`, the EC50 in data set [7] is 1.3 µM; in data set [1] it was 0.1 µM.
As for `Cc1ccc(-n2ccnc2SCC(=O)Nc2ccccc2Cl)cc1`, the selectivity ratio was under 1 in data set [2] and 7 in data set [5]. The figures for the EC50 in data set [3] and in data set [4] were 4.97 µM and over 33.7 µM, respectively. In data set [6], this molecule showed a CC50 of 33.7 µM.
On the same counts, the results for `Cc1ccc(-n2ccnc2SCC(=O)Nc2ccccc2C)cc1` are under 1, 5, 30.9 µM, over 147 µM and 147 µM.
On the same counts, the results for `Cc1ccc(NC(=O)CSc2nccn2-c2cccc3ccccc23)c(Br)c1` are under 1, 40, 0.73 µM, over 29.4 µM and 29.4 µM.
Consider `COc1ccc(-n2ccnc2SCC(=O)Nc2ccc(C)cc2Br)cc1`, for which the selectivity ratio in data set [2] and in data set [5] was under 1 throughout. Besides, the EC50 in data set [3] and in data set [4] was over 25.8 µM throughout. In data set [6], this molecule came in with a CC50 of 25.8 µM.
In the case of `Cc1ccc(-n2ccnc2SCC(=O)Nc2ccccc2F)cc1`, the selectivity ratio in data set [2] and in data set [5] was under 1 in each case. For the same molecule, the EC50 in data set [3] and in data set [4] was over 37.9 µM throughout. The CC50 in data set [6] is 37.9 µM.
As to `O=C(CSc1nccn1-c1cccc2ccccc12)Nc1ccccc1[N+](=O)[O-]`, the selectivity ratio is under 1 in data set [2] and 162 in data set [5]. Further, the figures for the EC50 in data set [3] and in data set [4] were 0.18 µM and over 28.8 µM, respectively. In data set [6], half-maximal cytotoxicity (CC50) was put at 28.8 µM.
Regarding `O=C(CSc1nccn1-c1cccc2ccccc12)Nc1ccccc1F`, the selectivity ratio in data set [2] is under 1; in data set [5], 20. The half-maximal effective concentration (EC50) in data set [3] was 1.78 µM; in data set [4], over 34.7 µM. Besides, the CC50 in data set [6] was determined as 34.7 µM.
`O=C1Nc2ccc(Cl)cc2[C@@](C#CC2CC2)(C(F)(F)F)O1` [EFAVIRENZ]: the selectivity ratio in data set [5] is over 1430. Also, in data set [6], the CC50 was over 6.34 µM.
With `Cc1ccc(-n2ccnc2SCC(=O)Nc2ccccc2Br)cc1`, the selectivity ratio in data set [2] was under 1; in data set [5], 8. Also, the figures for the EC50 in data set [3] and in data set [4] were 5.15 µM and over 39.3 µM, respectively. In data set [6], this molecule gave a CC50 of 39.3 µM.
As for `Cc1cn([C@H]2C[C@H](N=[N+]=[N-])[C@@H](CO)O2)c(=O)[nH]c1=O` [ZIDOVUDINE], in data set [5], the selectivity ratio is over 6190. In addition, in data set [6], the CC50 is over 93.5 µM.
In the case of `Cc1ccc(NC(=O)CSc2nccn2-c2ccc(Cl)cc2)c(Br)c1`, the selectivity ratio in data set [2] is under 1; in data set [5], 64. Further, the EC50 was at least 55.2 µM in data set [3] and over 204 µM in data set [4]. In addition, in data set [6], the CC50 was determined as 221 µM.
Regarding `CC(C)Nc1cccnc1N1CCN(C(=O)c2cc3cc(NS(C)(=O)=O)ccc3[nH]2)CC1` [DELAVIRDINE], the selectivity ratio in data set [5] is over 12. This molecule had a CC50 in data set [6] of over 3.83 µM.
For `COc1ccc(-n2ccnc2SCC(=O)Nc2ccccc2F)cc1`, the “Ratio CC50/EC50” value in data set [2] and in data set [5] was “Not Active” throughout. The EC50 in data set [3] and in data set [4] was over 42 µM in each case. Moreover, in data set [6], the CC50 was at least 42 µM.
Regarding `O=C(CSc1nccn1-c1ccc(Cl)cc1)Nc1ccccc1Br`, the “Ratio CC50/EC50” value in data set [2] was “Not Active”. Also, the EC50 in data set [3] was 15.8 µM; in data set [4], over 296 µM. Moreover, in data set [5], the selectivity ratio was over 19. The same molecule came in with a CC50 in data set [6] of over 300 µM.
Turning to `O=C(CSc1nccn1-c1cccc2ccccc12)Nc1ccccc1Br`, the values for the selectivity ratio in data set [2] and in data set [5] were under 1 and 48, respectively. Also, the EC50 in data set [3] was 0.64 µM; in data set [4], over 30.5 µM. This molecule also gave a cytotoxic concentration (CC50) in data set [6] of 30.5 µM.
On to `O=C(CSc1nccn1-c1ccc(Cl)cc1)Nc1ccccc1F`, for which the “Ratio CC50/EC50” value in data set [2] was “Not Active”. For the same molecule, the EC50 is 43.8 µM in data set [3] and over 345 µM in data set [4]. Moreover, the selectivity ratio in data set [5] is over 8. In data set [6], this molecule had a CC50 of over 345 µM.
Regarding `O=C(CSc1nccn1-c1ccc(Cl)cc1)Nc1ccccc1[N+](=O)[O-]`, the “Ratio CC50/EC50” value in data set [2] was “Not Active”. The EC50 was 4.86 µM in data set [3] and over 321 µM in data set [4]. Besides, the selectivity ratio in data set [5] was over 66. The same molecule yielded a CC50 in data set [6] of over 321 µM.
